# Laboratory results taken from ChEMBL document CHEMBL5303300, “EUbOPEN Chemogenomics Library - Multiplex” (2023).
# “And” between values parts separate entries of the source, which are not always exact repeats. Equal values may be shown once.
# What was measured:
# [1] = tested on: Fibroblast; assay: Multiplex assay against human fibroblast; format: toxicity, cell-based; settings: number of replicates 2
# Method in brief: (§1)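 Values for tubulin, mitochondrial-mass and membrane-permeability phenotypes are per cents of cells with healthy nuclei. These cells were identified by CellPathfinder machine-learning gating of live cells that had been stained at seeding with Hoechst33342, BioTracker Green Microtubule Cytoskeleton Dye, MitoTracker Red and Annexin V Alexa Fluor 680 and imaged on a CQ1 microscope at 37°C and 5% CO2 after compound addition. The gating first set Hoechst high-intensity objects apart from normal cells, then split normal cells into healthy, pyknosed or fragmented nuclei, and pyknosed cells into mitotic or apoptotic.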
# [2] = tested on: HEK-293T; assay: Multiplex assay against HEK293T; format: toxicity, cell-based; settings: human, number of replicates 2; method in brief: as §1
# [3] = 12 h, 1 µM, compound concentration 1 uM
# [4] = 12 h, 10 µM, compound concentration 10 uM
# [5] = 24 h, 1 µM, compound concentration 1 uM
# [6] = 24 h, 10 µM, compound concentration 10 uM
# [7] = 48 h, 1 µM, compound concentration 1 uM
# [8] = 48 h, 10 µM, compound concentration 10 uM
compound,measurement,setting,value
COc1ccc2cc(S(=O)(=O)N[C@H](CC(=O)N[C@H](Cc3ccc(CN4[C@H](C)CCC[C@@H]4C)cc3)C(=O)N(C)C(C)C)c3ccc4c(c3)OCO4)ccc2c1.Cl,Population Apoptotic (%),[1]; [3],31% and 54%
same,Population Fragmented Nuclei (%),[1]; [3],17% and 21%
same,Population Healthy Nuclei (%),[1]; [3],61% and 62%
same,Population Hoechst High Intensity Objects (%),[1]; [3],0%
same,Population Membrane Permeable-Phenotype (%),[1]; [3],6% and 11%
same,Population Mitochondria Different-Phenotype (%),[1]; [3],2% and 1%
same,Population Mitotic Cells (%),[1]; [3],68% and 45%
same,Population Normal (%),[1]; [3],100%
same,Population Pyknosed Nuclei (%),[1]; [3],20% and 16%
same,Population Tubulin-Different-Phenotype (%),[1]; [3],66% and 52%
same,Total Cell Count,[1]; [3],155 and 275
same,Population Apoptotic (%),[1]; [4],57% and 44%
same,Population Fragmented Nuclei (%),[1]; [4],26% and 14%
same,Population Healthy Nuclei (%),[1]; [4],52% and 66%
same,Population Hoechst High Intensity Objects (%),[1]; [4],0%
same,Population Membrane Permeable-Phenotype (%),[1]; [4],20% and 17%
same,Population Mitochondria Different-Phenotype (%),[1]; [4],21% and 16%
same,Population Mitotic Cells (%),[1]; [4],42% and 55%
same,Population Normal (%),[1]; [4],99%
same,Population Pyknosed Nuclei (%),[1]; [4],20% and 19%
same,Population Tubulin-Different-Phenotype (%),[1]; [4],97% and 84%
same,Total Cell Count,[1]; [4],160 and 258
same,Population Apoptotic (%),[1]; [5],43% and 66%
same,Population Fragmented Nuclei (%),[1]; [5],25% and 28%
same,Population Healthy Nuclei (%),[1]; [5],61% and 59%
same,Population Hoechst High Intensity Objects (%),[1]; [5],0%
same,Population Membrane Permeable-Phenotype (%),[1]; [5],0% and 5%
same,Population Mitochondria Different-Phenotype (%),[1]; [5],12% and 10%
same,Population Mitotic Cells (%),[1]; [5],56% and 33%
same,Population Normal (%),[1]; [5],100%
same,Population Pyknosed Nuclei (%),[1]; [5],13% and 12%
same,Population Tubulin-Different-Phenotype (%),[1]; [5],64% and 56%
same,Total Cell Count,[1]; [5],171 and 286
same,Population Apoptotic (%),[1]; [6],80%
same,Population Fragmented Nuclei (%),[1]; [6],20% and 16%
same,Population Healthy Nuclei (%),[1]; [6],56% and 57%
same,Population Hoechst High Intensity Objects (%),[1]; [6],1% and 0%
same,Population Membrane Permeable-Phenotype (%),[1]; [6],14% and 7%
same,Population Mitochondria Different-Phenotype (%),[1]; [6],42% and 56%
same,Population Mitotic Cells (%),[1]; [6],19% and 20%
same,Population Normal (%),[1]; [6],98% and 99%
same,Population Pyknosed Nuclei (%),[1]; [6],23% and 25%
same,Population Tubulin-Different-Phenotype (%),[1]; [6],93% and 92%
same,Total Cell Count,[1]; [6],159 and 220
same,Population Apoptotic (%),[1]; [7],77% and 72%
same,Population Fragmented Nuclei (%),[1]; [7],36% and 29%
same,Population Healthy Nuclei (%),[1]; [7],53% and 64%
same,Population Hoechst High Intensity Objects (%),[1]; [7],0%
same,Population Membrane Permeable-Phenotype (%),[1]; [7],2% and 3%
same,Population Mitochondria Different-Phenotype (%),[1]; [7],9% and 7%
same,Population Mitotic Cells (%),[1]; [7],22% and 27%
same,Population Normal (%),[1]; [7],99% and 100%
same,Population Pyknosed Nuclei (%),[1]; [7],9% and 5%
same,Population Tubulin-Different-Phenotype (%),[1]; [7],28% and 50%
same,Total Cell Count,[1]; [7],326 and 194
same,Population Apoptotic (%),[1]; [8],88% and 86%
same,Population Fragmented Nuclei (%),[1]; [8],24% and 18%
same,Population Healthy Nuclei (%),[1]; [8],62% and 65%
same,Population Hoechst High Intensity Objects (%),[1]; [8],5% and 9%
same,Population Membrane Permeable-Phenotype (%),[1]; [8],8% and 10%
same,Population Mitochondria Different-Phenotype (%),[1]; [8],46% and 55%
same,Population Mitotic Cells (%),[1]; [8],11% and 13%
same,Population Normal (%),[1]; [8],94% and 90%
same,Population Pyknosed Nuclei (%),[1]; [8],12% and 15%
same,Population Tubulin-Different-Phenotype (%),[1]; [8],87% and 83%
same,Total Cell Count,[1]; [8],138 and 202
same,Population Apoptotic (%),[2]; [3],40% and 62%
same,Population Fragmented Nuclei (%),[2]; [3],2% and 1%
same,Population Healthy Nuclei (%),[2]; [3],85% and 84%
same,Population Hoechst High Intensity Objects (%),[2]; [3],5% and 6%
same,Population Membrane Permeable-Phenotype (%),[2]; [3],5%
same,Population Mitochondria Different-Phenotype (%),[2]; [3],29% and 26%
same,Population Mitotic Cells (%),[2]; [3],59% and 37%
same,Population Normal (%),[2]; [3],94% and 93%
same,Population Pyknosed Nuclei (%),[2]; [3],11% and 13%
same,Population Tubulin-Different-Phenotype (%),[2]; [3],86% and 85%
same,Total Cell Count,[2]; [3],531 and 472
same,Population Apoptotic (%),[2]; [4],76% and 70%
same,Population Fragmented Nuclei (%),[2]; [4],1% and 3%
same,Population Healthy Nuclei (%),[2]; [4],82% and 83%
same,Population Hoechst High Intensity Objects (%),[2]; [4],10% and 9%
same,Population Membrane Permeable-Phenotype (%),[2]; [4],1% and 4%
same,Population Mitochondria Different-Phenotype (%),[2]; [4],82% and 70%
same,Population Mitotic Cells (%),[2]; [4],23% and 29%
same,Population Normal (%),[2]; [4],89% and 90%
same,Population Pyknosed Nuclei (%),[2]; [4],15% and 12%
same,Population Tubulin-Different-Phenotype (%),[2]; [4],85% and 82%
same,Total Cell Count,[2]; [4],395 and 352
same,Population Apoptotic (%),[2]; [5],52% and 56%
same,Population Fragmented Nuclei (%),[2]; [5],5%
same,Population Healthy Nuclei (%),[2]; [5],86% and 83%
same,Population Hoechst High Intensity Objects (%),[2]; [5],6% and 9%
same,Population Membrane Permeable-Phenotype (%),[2]; [5],4%
same,Population Mitochondria Different-Phenotype (%),[2]; [5],19% and 22%
